Results gathered from unrelated publications.
SLC22A1: Solute carrier family 22 member 1 (SLC22A1, Homo sapiens, UniProt O15245)

C[C@@]12COCO[C@@H]1CC[C@]1(C)[C@@H]2CC[C@@H]2CN(Cc3ccccc3)[C@@H](C3=CCOC3=O)C[C@H]21 — cell death (MRC5; cell growth or viability, ATP luminescence; 25 µM, 72 h): -1.2%
CN(CCC(=O)O)C(=O)c1ccc2c(c1)CC[C@@H]1[C@@H]2CC[C@]2(C)C(c3cncc(F)c3)=CC[C@@H]12 — IC50 (UDP-glucuronosyltransferase 2B4 (UGT2B4, Homo sapiens, UniProt P06133); enzyme activity, inhibitor): > 30 µM
C=CCn1c(=O)c2cnc(Nc3ccc(N4CCN(C)CC4)cc3)nc2n1-c1cccc(C(C)(C)O)n1 — concentration (human, plasma; oral, 175 mg, 8 h, single dose): 213 nM
CN(C(=O)n1cnc(-c2ccc[n+]([O-])c2)c1)C1CCCCC1 — inhibition (SLC22A1; transporter uptake, inhibitor; CHO; 1 µg/mL): 13%
COc1ccc(-c2cc(=O)c3c(OC)cc(OC)cc3o2)cc1 — CC50 (HS27; cell growth or viability, MTT; 24 h): > 200 µM
C[C@@]12COCO[C@@H]1CC[C@]1(C)[C@@H]2CC[C@@H]2CN(Cc3ccc(F)cc3)[C@@H](C3=CCOC3=O)C[C@H]21 — cell death (MRC5; cell growth or viability, ATP luminescence; 25 µM, 72 h): -4.3%
COc1cc(OC)c2c(=O)cc(-c3ccccc3Br)oc2c1 — CC50 (HS27; cell growth or viability, MTT; 24 h): > 200 µM
O=C(O)CSc1nnc(Br)n1-c1ccc(C2CC2)c2ccccc12 — inhibition (SLC22A1; transporter uptake, inhibitor; MDCK-II; 30 µM, 5 min): 58%
CC(=O)OC[C@@]1(C)[C@H]2CC[C@@H]3CN(CC(C)C)[C@@H](C4=CCOC4=O)C[C@H]3[C@]2(C)CC[C@H]1OC(C)=O — cell death (MRC5; cell growth or viability, ATP luminescence; 25 µM, 72 h): 20.7%
C=C[C@H]1C[N@@]2CC[C@H]1C[C@@H]2[C@@H](O)c1ccnc2ccc(OC)cc12 — inhibition (SLC22A1; transporter uptake, inhibitor; MDCK-II; 100 µM, 5 min): 77%
COc1ccc(-c2cc(=O)c3c(OC)cc(OC)c(-c4c(OC)cc(OC)c5c(=O)cc(-c6ccc(OC)cc6)oc45)c3o2)cc1 — CC50 (HS27; cell growth or viability, MTT; 24 h): > 200 µM
CCCCOC(=O)N1CCN(C(=O)[C@H](CP(=O)(O)O)NC(=O)c2cc(N3CC[C@H](OC)C3)nc(-c3ccccc3)n2)CC1 — concentration (human, plasma; subcutaneous, 8 mg, 24 h, single dose): 0.4 ng/mL
